Measured values from publication PMC2646117 (Cell host & microbe, 2008).
Read-outs that look alike come from different tables or passages of the source.

Tests used:
PbfabI^Rec = test: Ex vivo drug susceptibility assay, P. berghei asexual blood stages; assay type: cell-based; settings: Plasmodium berghei
Outline: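 Ex vivo growth of P. berghei asexual blood-stage parasites exposed to the test compound was measured by [³H]-hypoxanthine assay. IC50 was calculated by linear regression. Each compound was tested in duplicate on at least two separate occasions.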

ANKA = test: Ex vivo drug susceptibility assay, P. berghei asexual blood stages; assay type: cell-based; settings: Plasmodium berghei
PbΔfabI = test: as above; assay type: cell-based; settings: Plasmodium berghei
[1] = system: P. berghei (KBG-173 line); assay type: in vivo; settings: for parasitemia on day 6 post-infection: three days twice-daily divided dose
PfΔfabI^2 = test: Drug susceptibility assay, pffabI knockout clone; assay type: cell-based, P. falciparum; settings: Plasmodium falciparum, read-out: IC50 (mean ± SEM)
PfΔfabI^1 = test: Drug susceptibility assay, pffabI knockout clone; assay type: cell-based, P. falciparum; settings: Plasmodium falciparum, read-out: IC50 (mean ± SEM)
P. falciparum Dd2 = assay type: cell-based; settings: Plasmodium falciparum, DD2, read-out: mean IC50
P. falciparum 3D7 = assay type: cell-based; settings: Plasmodium falciparum, 3D7, read-out: mean IC50
Dd2^attB = test: Drug susceptibility assay, parental line; assay type: cell-based, P. falciparum; settings: Plasmodium falciparum
recombinant PfFabI A217V = recombinant PfFabI A217V versus wild type; ref Kapoor et al., 2004; cited from earlier work
PffabI(WT)^3D7 = test: Drug susceptibility assay, transgenic line; assay type: cell-based, P. falciparum; settings: Plasmodium falciparum
PffabI(A217V)^Dd2 = test: Drug susceptibility assay, transgenic line; assay type: cell-based, P. falciparum; settings: Plasmodium falciparum
3D7^attB = test: Drug susceptibility assay, parental line; assay type: cell-based, P. falciparum; settings: Plasmodium falciparum
PffabI(WT)^Dd2 = test: Drug susceptibility assay, transgenic line; assay type: cell-based, P. falciparum; settings: Plasmodium falciparum
P. berghei = settings: SC, 3 mg/kg/day, four days; ref Surolia and Surolia, 2001; cited from earlier work
PffabI(A217V)^3D7 = test: Drug susceptibility assay, transgenic line; assay type: cell-based, P. falciparum; settings: Plasmodium falciparum

SMILES: CCN(CC)CCCC(C)Nc1ccnc2cc(Cl)ccc12 (centres unmarked) [chloroquine]
- IC50 (PbfabI^Rec): 13 ± 0.6 nM
- IC50 (ANKA): 10.4 ± 0.3 nM
- IC50 (PbΔfabI): 11 ± 0.1 nM

SMILES: Oc1cc(Cl)ccc1Oc1ccc(Cl)cc1Cl [triclosan, 5-chloro-2-(2,4-dichlorophenoxy)phenol]
- parasitemia at doses above 128 mg/kg/day ([1]; PO or SC, doses higher than 128 mg/kg/day): failed to further suppress the parasitemias
- survival times ([1]; PO, 64 mg/kg/day): slight extension in survival times
- survival rate at day 31 ([1]; PO, 128 mg/kg/day): 30%
- parasitemia on day 6 post-infection ([1]; PO, 128 mg/kg/day, placebo control 61%): 27%
- survival rate at day 31 ([1]; PO, 256 mg/kg/day): 30%
- mortality / overall survival (toxicity) ([1]; PO, 512 mg/kg/day): some early mortality and decreased overall survival rates
- survival ([1]; SC route, 16 to 512 mg/kg/day): ≤ 50%
- parasitemia on day 6 post-infection ([1]; SC, 128 mg/kg/day, placebo control 57%): 13%
- IC50 (PfΔfabI^2): 2400 ± 300 nM
- IC50 (PfΔfabI^1): 2200 ± 200 nM
- IC50 (P. falciparum 3D7): 1800 nM
- IC50 (Dd2^attB; DD2, read-out: IC50 (mean±SEM)): 3100 ± 700 nM
- IC90 (Dd2^attB; DD2, read-out: IC90 (mean±SEM)): 7200 ± 700 nM
- decrease in binding affinity conferred by A217V mutation (recombinant PfFabI A217V): 7,000 fold
- IC50 (PbfabI^Rec; read-out: IC50 (means±SEM)): 1500 ± 200 nM
- IC50 (ANKA; read-out: IC50 (means±SEM)): 1200 ± 100 nM
- IC90 (3D7^attB; 3D7, read-out: IC90 (mean±SEM)): 4800 ± 600 nM
- suppression of P. berghei parasitemia (P. berghei): 75%
- IC50 (PbΔfabI; read-out: IC50 (means±SEM)): 1400 ± 100 nM
